Experimental data published in ChEMBL document CHEMBL3112561, “Small molecule disruptors of the glucokinase-glucokinase regulatory protein interaction: 2. Leveraging structure-based drug design to identify analogues with improved pharmacokinetic profiles” (J Med Chem, 2014).
Activity calls are given as the source filed them. The rule behind the calls is not given here.

System: not listed separately
Assay: Intrinsic clearance in rat liver microsomes at 1 uM after 30 mins in presence of NADPH
Type: ADME
Conditions: read-out: CLH

Compound	microsomal CLint at 1 µM
CC1CS(=O)(=O)CCN1C[C@H]1CN(S(=O)(=O)c2cccs2)CCN1c1ccc(C(C)(O)C(F)(F)F)cc1 (mixture of isomers)	93 µL/min/mg
CCC#CC1CN(S(=O)(=O)c2ccc(N)nc2)CCN1c1ccc(C(O)(C(F)(F)F)C(F)(F)F)cc1 (racemic)	109 µL/min/mg
Nc1cc(S(=O)(=O)N2CCN(c3ccc(C(O)(C(F)(F)F)C(F)(F)F)cc3)CC2)ccn1	27 µL/min/mg
Nc1ccc(S(=O)(=O)N2CCN(c3ccc(C(O)(C(F)(F)F)C(F)(F)F)cc3)CC2)cc1	49 µL/min/mg
Nc1ccccc1S(=O)(=O)N1CCN(c2ccc(C(O)(C(F)(F)F)C(F)(F)F)cc2)CC1	237 µL/min/mg
C[C@](O)(c1ccc(N2CCN(S(=O)(=O)c3cccs3)C[C@@H]2CN2[C@H]3COC[C@@H]2[C@H](O)C3)cc1)C(F)(F)F	114 µL/min/mg
C[C@](O)(c1ccc(N2CCN(S(=O)(=O)c3cccs3)C[C@@H]2CN2[C@@H]3COC[C@H]2[C@@H](O)C3)cc1)C(F)(F)F	112 µL/min/mg
CC(O)(c1ccc(N2CCN(S(=O)(=O)c3cccs3)C[C@@H]2CN2[C@H]3COC[C@H]2[C@H](O)C3)cc1)C(F)(F)F (mixture of isomers)	321 µL/min/mg
CC(O)(c1ccc(N2CCN(S(=O)(=O)c3cccs3)C[C@@H]2CN2CCS(=O)(=O)CC2)cc1)C(F)(F)F (mixture of isomers)	50 µL/min/mg
CC(C)(C)C#CC1CN(S(=O)(=O)c2ccc(N)nc2)CCN1c1ccc(C(O)(C(F)(F)F)C(F)(F)F)cc1 (racemic)	90 µL/min/mg
Nc1ncc(S(=O)(=O)N2CCN(c3ccc(C(O)(C(F)(F)F)C(F)(F)F)cc3)CC2)cn1	< 14 µL/min/mg
O=S(=O)(c1ccccc1)N1CCN(c2ccc(C(O)(C(F)(F)F)C(F)(F)F)cc2)CC1	94 µL/min/mg

Target: T1, Glucokinase regulatory protein (Homo sapiens, UniProt Q14397)
T1 sequence (Q14397 whole entry): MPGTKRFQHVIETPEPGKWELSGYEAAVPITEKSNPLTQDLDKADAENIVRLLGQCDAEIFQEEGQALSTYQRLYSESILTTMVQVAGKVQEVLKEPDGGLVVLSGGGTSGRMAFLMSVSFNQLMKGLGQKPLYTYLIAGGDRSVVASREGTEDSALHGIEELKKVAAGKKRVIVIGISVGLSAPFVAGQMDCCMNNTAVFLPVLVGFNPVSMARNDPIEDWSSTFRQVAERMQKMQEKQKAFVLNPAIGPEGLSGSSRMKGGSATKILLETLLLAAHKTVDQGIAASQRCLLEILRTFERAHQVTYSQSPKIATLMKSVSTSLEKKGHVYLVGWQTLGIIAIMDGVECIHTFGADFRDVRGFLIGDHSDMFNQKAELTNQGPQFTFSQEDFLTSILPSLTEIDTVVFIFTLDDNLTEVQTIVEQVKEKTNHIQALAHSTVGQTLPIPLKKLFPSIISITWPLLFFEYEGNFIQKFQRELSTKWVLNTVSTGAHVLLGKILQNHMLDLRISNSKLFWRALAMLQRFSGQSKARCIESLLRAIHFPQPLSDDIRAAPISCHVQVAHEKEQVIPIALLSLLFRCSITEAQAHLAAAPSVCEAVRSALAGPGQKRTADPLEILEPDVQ
Assay: Inhibition of fluorescein-labeled human GK interaction with biotin-labeled human GKRP incubated for 20 mins prior to addition of fluorescein-labeled GK measured after 2 to 4 hrs by Alpha Screen assay
Conditions: not given

Compound	IC50
CC1CS(=O)(=O)CCN1C[C@H]1CN(S(=O)(=O)c2cccs2)CCN1c1ccc(C(C)(O)C(F)(F)F)cc1 (mixture of isomers)	90 nM
CCC#CC1CN(S(=O)(=O)c2ccc(N)nc2)CCN1c1ccc(C(O)(C(F)(F)F)C(F)(F)F)cc1 (racemic)	56 nM
Nc1cc(S(=O)(=O)N2CCN(c3ccc(C(O)(C(F)(F)F)C(F)(F)F)cc3)CC2)ccn1	8630 nM
Nc1ccc(S(=O)(=O)N2CCN(c3ccc(C(O)(C(F)(F)F)C(F)(F)F)cc3)CC2)cc1	484 nM
C[C@](O)(c1ccc(N2CCN(S(=O)(=O)c3cccs3)C[C@@H]2CN2[C@H]3COC[C@@H]2[C@H](O)C3)cc1)C(F)(F)F	16 nM
C[C@](O)(c1ccc(N2CCN(S(=O)(=O)c3cccs3)C[C@@H]2CN2[C@@H]3COC[C@H]2[C@@H](O)C3)cc1)C(F)(F)F	56 nM
CC(O)(c1ccc(N2CCN(S(=O)(=O)c3cccs3)C[C@@H]2CN2[C@H]3COC[C@H]2[C@H](O)C3)cc1)C(F)(F)F (mixture of isomers)	44 nM
CC(O)(c1ccc(N2CCN(S(=O)(=O)c3cccs3)C[C@@H]2CN2CCS(=O)(=O)CC2)cc1)C(F)(F)F (mixture of isomers)	343 nM
CC(C)(C)C#CC1CN(S(=O)(=O)c2ccc(N)nc2)CCN1c1ccc(C(O)(C(F)(F)F)C(F)(F)F)cc1 (racemic)	1430 nM
O=S(=O)(c1ccccc1)N1CCN(c2ccc(C(O)(C(F)(F)F)C(F)(F)F)cc2)CC1	1010 nM

System: not listed separately
Assay: Volume of distribution at steady state in rat at 2 mg/kg, iv
Type: ADME, organism-based
Parameters: dose 2 mg/kg, route intravenous
Conditions: in vivo, read-out: Vdss
Outline: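 Intravenous PK at 2 mg/kg in 100% DMSO; steady-state volume of distribution derived from plasma profile.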

Compound	Vd
CC#C[C@H]1CN(S(=O)(=O)c2ccc(N)nc2)CCN1c1ccc([C@](C)(O)C(F)(F)F)cc1	3.7 L/kg

Target: T2, Glucokinase regulatory protein (Mus musculus, UniProt Q91X44)
T2 sequence (Q91X44 whole entry): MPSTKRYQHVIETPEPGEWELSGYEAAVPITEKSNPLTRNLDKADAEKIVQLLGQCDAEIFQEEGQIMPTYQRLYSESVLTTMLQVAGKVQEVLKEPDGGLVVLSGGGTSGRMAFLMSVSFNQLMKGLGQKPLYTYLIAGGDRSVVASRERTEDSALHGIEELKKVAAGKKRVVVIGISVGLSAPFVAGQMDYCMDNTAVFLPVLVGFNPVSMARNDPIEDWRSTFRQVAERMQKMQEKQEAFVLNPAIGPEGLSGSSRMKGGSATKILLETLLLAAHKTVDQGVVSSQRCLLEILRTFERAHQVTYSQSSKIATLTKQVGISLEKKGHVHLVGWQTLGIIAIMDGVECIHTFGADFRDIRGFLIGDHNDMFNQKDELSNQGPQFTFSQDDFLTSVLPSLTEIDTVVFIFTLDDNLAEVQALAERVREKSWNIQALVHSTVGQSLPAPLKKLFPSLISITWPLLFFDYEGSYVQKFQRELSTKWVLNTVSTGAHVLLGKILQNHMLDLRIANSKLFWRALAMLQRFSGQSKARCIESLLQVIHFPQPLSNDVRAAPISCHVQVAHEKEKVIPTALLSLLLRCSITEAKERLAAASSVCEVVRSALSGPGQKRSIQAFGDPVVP
Assay: Induction of GK translocation from nucleus to cytoplasm of mouse hepatocytes preincubated for 20 mins followed by glucose challenge measured after 40 mins by Hoechst 33342 staining-based assay
Type: cell-based, Hepatocyte
Conditions: not given

Compound	EC50
CC1CS(=O)(=O)CCN1C[C@H]1CN(S(=O)(=O)c2cccs2)CCN1c1ccc(C(C)(O)C(F)(F)F)cc1 (mixture of isomers)	> 12500 nM
CCC#CC1CN(S(=O)(=O)c2ccc(N)nc2)CCN1c1ccc(C(O)(C(F)(F)F)C(F)(F)F)cc1 (racemic)	2930 nM
Nc1cc(S(=O)(=O)N2CCN(c3ccc(C(O)(C(F)(F)F)C(F)(F)F)cc3)CC2)ccn1	> 12500 nM
Nc1ccc(S(=O)(=O)N2CCN(c3ccc(C(O)(C(F)(F)F)C(F)(F)F)cc3)CC2)cc1	> 12500 nM
Nc1ccccc1S(=O)(=O)N1CCN(c2ccc(C(O)(C(F)(F)F)C(F)(F)F)cc2)CC1	> 12500 nM
C[C@](O)(c1ccc(N2CCN(S(=O)(=O)c3cccs3)C[C@@H]2CN2[C@H]3COC[C@@H]2[C@H](O)C3)cc1)C(F)(F)F	4760 nM
C[C@](O)(c1ccc(N2CCN(S(=O)(=O)c3cccs3)C[C@@H]2CN2[C@@H]3COC[C@H]2[C@@H](O)C3)cc1)C(F)(F)F	> 12500 nM
CC(O)(c1ccc(N2CCN(S(=O)(=O)c3cccs3)C[C@@H]2CN2[C@H]3COC[C@H]2[C@H](O)C3)cc1)C(F)(F)F (mixture of isomers)	1690 nM
CC(O)(c1ccc(N2CCN(S(=O)(=O)c3cccs3)C[C@@H]2CN2CCS(=O)(=O)CC2)cc1)C(F)(F)F (mixture of isomers)	> 12500 nM
CC(C)(C)C#CC1CN(S(=O)(=O)c2ccc(N)nc2)CCN1c1ccc(C(O)(C(F)(F)F)C(F)(F)F)cc1 (racemic)	> 12500 nM
O=S(=O)(c1ccccc1)N1CCN(c2ccc(C(O)(C(F)(F)F)C(F)(F)F)cc2)CC1	> 12500 nM

System: not listed separately
Assay: Oral bioavailability in rat at 10 mg/kg
Type: ADME, organism-based
Conditions: in vivo

Compound	bioavailability
CC#C[C@H]1CN(S(=O)(=O)c2ccc(N)nc2)CCN1c1ccc([C@](C)(O)C(F)(F)F)cc1	57%

System: not listed separately
Assay: Intrinsic clearance in human liver microsomes at 1 uM after 30 mins in presence of NADPH
Type: ADME
Conditions: read-out: CLH

Compound	microsomal CLint at 1 µM
CC1CS(=O)(=O)CCN1C[C@H]1CN(S(=O)(=O)c2cccs2)CCN1c1ccc(C(C)(O)C(F)(F)F)cc1 (mixture of isomers)	132 µL/min/mg
CCC#CC1CN(S(=O)(=O)c2ccc(N)nc2)CCN1c1ccc(C(O)(C(F)(F)F)C(F)(F)F)cc1 (racemic)	< 14 µL/min/mg
C[C@](O)(c1ccc(N2CCN(S(=O)(=O)c3cccs3)C[C@@H]2CN2[C@H]3COC[C@@H]2[C@H](O)C3)cc1)C(F)(F)F	135 µL/min/mg
C[C@](O)(c1ccc(N2CCN(S(=O)(=O)c3cccs3)C[C@@H]2CN2[C@@H]3COC[C@H]2[C@@H](O)C3)cc1)C(F)(F)F	131 µL/min/mg
CC(O)(c1ccc(N2CCN(S(=O)(=O)c3cccs3)C[C@@H]2CN2[C@H]3COC[C@H]2[C@H](O)C3)cc1)C(F)(F)F (mixture of isomers)	302 µL/min/mg
CC(O)(c1ccc(N2CCN(S(=O)(=O)c3cccs3)C[C@@H]2CN2CCS(=O)(=O)CC2)cc1)C(F)(F)F (mixture of isomers)	92 µL/min/mg
CC(C)(C)C#CC1CN(S(=O)(=O)c2ccc(N)nc2)CCN1c1ccc(C(O)(C(F)(F)F)C(F)(F)F)cc1 (racemic)	< 14 µL/min/mg

System: Mus musculus
Assay: Antidiabetic activity in insulin-resistant db/db mouse assessed as reduction of fed blood glucose level at 50 mg/kg, po measured at 4 to 8 hrs
Type: functional, organism-based
Parameters: dose 50 mg/kg
Conditions: not given
Outline: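 Fed db/db mice from 8–9 wk of age, acclimatized 1 wk; retro-orbital bleed at 8:00 AM, glucose by meter, randomized, only 300–500 mg/dL included. Oral gavage at 9:00 AM in 2% HPMC/1% Tween 80, pH 2.2 (MSA). Blood glucose at 4 and 8 h post-dose versus vehicle groups (n ≥ 7); ANCOVA.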

Compound	Activity
CS(=O)(=O)c1ccc([C@@H](CC2CCCC2)C(=O)Nc2nccs2)cc1	Active

System: not listed separately
Assay: Mean residence time in rat at 10 mg/kg, po
Type: ADME, organism-based
Parameters: dose 10 mg/kg, route oral
Conditions: in vivo
Outline: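 Oral PK at 10 mg/kg in 1% Tween 80, 2% HPMC, 97% water, […]; mean residence time from plasma profile.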

Compound	MRT
CC#C[C@H]1CN(S(=O)(=O)c2ccc(N)nc2)CCN1c1ccc([C@](C)(O)C(F)(F)F)cc1	2.9 h
